# Reference: ChEMBL document CHEMBL4689842, “EUbOPEN Chemogenomics Library wave 1” (2021)
# Tested on: HEK-293T
# Test: Multiplex assay against HEK293T;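 on Population Tubulin-Different-Phenotype (%): share of the cells with healthy nuclei that show this phenotype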
# Type: toxicity, cell-based
# Conditions: human
# How it was run: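 Live cells carried four stains from seeding: Hoechst33342, BioTracker Green Microtubule Cytoskeleton Dye, MitoTracker Red and Annexin V Alexa Fluor 680. They were imaged on a CQ1 microscope at 37°C and 5% CO2 after compound addition. Using CellPathfinder machine-learning gating, cells were split into Hoechst high-intensity objects or normal cells, normal cells into healthy, pyknosed or fragmented nuclei, and pyknosed cells into mitotic or apoptotic; tubulin, mitochondrial-mass and membrane-permeability phenotypes are per cents of healthy-nucleus cells.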
# [1] = 12 h, 1 µM, compound concentration 1 uM, replicate 1
# [2] = 12 h, 1 µM, compound concentration 1 uM, replicate 2
# [3] = 12 h, 10 µM, compound concentration 10 uM, replicate 1
# [4] = 12 h, 10 µM, compound concentration 10 uM, replicate 2
# [5] = 24 h, 1 µM, compound concentration 1 uM, replicate 1
# [6] = 24 h, 1 µM, compound concentration 1 uM, replicate 2
# [7] = 24 h, 10 µM, compound concentration 10 uM, replicate 1
# [8] = 24 h, 10 µM, compound concentration 10 uM, replicate 2
# [9] = 48 h, 1 µM, compound concentration 1 uM, replicate 1
# [10] = 48 h, 1 µM, compound concentration 1 uM, replicate 2
# [11] = 48 h, 10 µM, compound concentration 10 uM, replicate 1
# [12] = 48 h, 10 µM, compound concentration 10 uM, replicate 2
structure (smiles),measurement,setting,value
Cc1csc2c(N[C@@H](C)CN3CCN(S(=O)(=O)c4ccc(Cl)c(Cl)c4)CC3)ncnc12,Population Apoptotic (%),[1],58%
same,Population Fragmented Nuclei (%),[1],12%
same,Population Healthy Nuclei (%),[1],16%
same,Population Hoechst High Intensity Objects (%),[1],19%
same,Population Membrane Permeable-Phenotype (%),[1],6%
same,Population Mitochondria Different-Phenotype (%),[1],96%
same,Population Mitotic Cells (%),[1],41%
same,Population Normal (%),[1],80%
same,Population Pyknosed Nuclei (%),[1],71%
same,Population Tubulin-Different-Phenotype (%),[1],93%
same,Total Cell Count,[1],223
same,Population Apoptotic (%),[2],27%
same,Population Fragmented Nuclei (%),[2],5%
same,Population Healthy Nuclei (%),[2],29%
same,Population Hoechst High Intensity Objects (%),[2],13%
same,Population Membrane Permeable-Phenotype (%),[2],14%
same,Population Mitochondria Different-Phenotype (%),[2],47%
same,Population Mitotic Cells (%),[2],72%
same,Population Normal (%),[2],86%
same,Population Pyknosed Nuclei (%),[2],64%
same,Population Tubulin-Different-Phenotype (%),[2],64%
same,Total Cell Count,[2],135
same,Population Apoptotic (%),[3],79%
same,Population Fragmented Nuclei (%),[3],9%
same,Population Healthy Nuclei (%),[3],5%
same,Population Hoechst High Intensity Objects (%),[3],11%
same,Population Membrane Permeable-Phenotype (%),[3],20%
same,Population Mitochondria Different-Phenotype (%),[3],90%
same,Population Mitotic Cells (%),[3],20%
same,Population Normal (%),[3],88%
same,Population Pyknosed Nuclei (%),[3],84%
same,Population Tubulin-Different-Phenotype (%),[3],80%
same,Total Cell Count,[3],197
same,Population Apoptotic (%),[4],80%
same,Population Fragmented Nuclei (%),[4],5%
same,Population Healthy Nuclei (%),[4],11%
same,Population Hoechst High Intensity Objects (%),[4],8%
same,Population Membrane Permeable-Phenotype (%),[4],9%
same,Population Mitotic Cells (%),[4],19%
same,Population Normal (%),[4],91%
same,Population Pyknosed Nuclei (%),[4],83%
same,Population Tubulin-Different-Phenotype (%),[4],68%
same,Total Cell Count,[4],206
same,Population Apoptotic (%),[5],57%
same,Population Fragmented Nuclei (%),[5],16%
same,Population Healthy Nuclei (%),[5],21%
same,Population Hoechst High Intensity Objects (%),[5],18%
same,Population Membrane Permeable-Phenotype (%),[5],4%
same,Population Mitochondria Different-Phenotype (%),[5],93%
same,Population Mitotic Cells (%),[5],42%
same,Population Normal (%),[5],81%
same,Population Pyknosed Nuclei (%),[5],62%
same,Population Tubulin-Different-Phenotype (%),[5],90%
same,Total Cell Count,[5],244
same,Population Apoptotic (%),[6],35%
same,Population Fragmented Nuclei (%),[6],10%
same,Population Healthy Nuclei (%),[6],28%
same,Population Hoechst High Intensity Objects (%),[6],7%
same,Population Membrane Permeable-Phenotype (%),[6],8%
same,Population Mitochondria Different-Phenotype (%),[6],44%
same,Population Mitotic Cells (%),[6],64%
same,Population Normal (%),[6],92%
same,Population Pyknosed Nuclei (%),[6],61%
same,Population Tubulin-Different-Phenotype (%),[6],88%
same,Total Cell Count,[6],131
same,Population Apoptotic (%),[7],85%
same,Population Fragmented Nuclei (%),[7],12%
same,Population Healthy Nuclei (%),[7],6%
same,Population Hoechst High Intensity Objects (%),[7],16%
same,Population Membrane Permeable-Phenotype (%),[7],27%
same,Population Mitochondria Different-Phenotype (%),[7],90%
same,Population Mitotic Cells (%),[7],14%
same,Population Normal (%),[7],83%
same,Population Pyknosed Nuclei (%),[7],80%
same,Population Tubulin-Different-Phenotype (%),[7],63%
same,Total Cell Count,[7],208
same,Population Apoptotic (%),[8],88%
same,Population Fragmented Nuclei (%),[8],5%
same,Population Healthy Nuclei (%),[8],7%
same,Population Hoechst High Intensity Objects (%),[8],9%
same,Population Membrane Permeable-Phenotype (%),[8],0%
same,Population Mitochondria Different-Phenotype (%),[8],85%
same,Population Mitotic Cells (%),[8],11%
same,Population Normal (%),[8],91%
same,Population Pyknosed Nuclei (%),[8],86%
same,Population Tubulin-Different-Phenotype (%),[8],71%
same,Total Cell Count,[8],200
same,Population Apoptotic (%),[9],59%
same,Population Fragmented Nuclei (%),[9],16%
same,Population Healthy Nuclei (%),[9],38%
same,Population Hoechst High Intensity Objects (%),[9],17%
same,Population Membrane Permeable-Phenotype (%),[9],5%
same,Population Mitochondria Different-Phenotype (%),[9],80%
same,Population Mitotic Cells (%),[9],40%
same,Population Normal (%),[9],82%
same,Population Pyknosed Nuclei (%),[9],45%
same,Population Tubulin-Different-Phenotype (%),[9],85%
same,Total Cell Count,[9],240
same,Population Apoptotic (%),[10],29%
same,Population Fragmented Nuclei (%),[10],10%
same,Population Healthy Nuclei (%),[10],47%
same,Population Hoechst High Intensity Objects (%),[10],8%
same,Population Membrane Permeable-Phenotype (%),[10],17%
same,Population Mitochondria Different-Phenotype (%),[10],44%
same,Population Mitotic Cells (%),[10],70%
same,Population Normal (%),[10],91%
same,Population Pyknosed Nuclei (%),[10],42%
same,Population Tubulin-Different-Phenotype (%),[10],89%
same,Total Cell Count,[10],159
same,Population Apoptotic (%),[11],47%
same,Population Fragmented Nuclei (%),[11],23%
same,Population Healthy Nuclei (%),[11],4%
same,Population Hoechst High Intensity Objects (%),[11],17%
same,Population Membrane Permeable-Phenotype (%),[11],25%
same,Population Mitochondria Different-Phenotype (%),[11],62%
same,Population Mitotic Cells (%),[11],52%
same,Population Normal (%),[11],82%
same,Population Pyknosed Nuclei (%),[11],72%
same,Population Tubulin-Different-Phenotype (%),[11],87%
same,Total Cell Count,[11],229
same,Population Apoptotic (%),[12],74%
same,Population Fragmented Nuclei (%),[12],4%
same,Population Healthy Nuclei (%),[12],21%
same,Population Hoechst High Intensity Objects (%),[12],13%
same,Population Membrane Permeable-Phenotype (%),[12],8%
same,Population Mitochondria Different-Phenotype (%),[12],78%
same,Population Mitotic Cells (%),[12],25%
same,Population Normal (%),[12],86%
same,Population Pyknosed Nuclei (%),[12],73%
same,Population Tubulin-Different-Phenotype (%),[12],67%
same,Total Cell Count,[12],199
Cn1cc(-c2[nH]c3cc(NC(=O)[C@H](N)C4CCCCC4)cc4c3c2C=NNC4=O)cn1,Population Apoptotic (%),[1],40%
same,Population Fragmented Nuclei (%),[1],10%
same,Population Healthy Nuclei (%),[1],26%
same,Population Hoechst High Intensity Objects (%),[1],14%
same,Population Membrane Permeable-Phenotype (%),[1],10%
same,Population Mitochondria Different-Phenotype (%),[1],71%
same,Population Mitotic Cells (%),[1],60%
same,Population Normal (%),[1],85%
same,Population Pyknosed Nuclei (%),[1],62%
same,Population Tubulin-Different-Phenotype (%),[1],42%
same,Total Cell Count,[1],344
same,Population Apoptotic (%),[2],17%
same,Population Fragmented Nuclei (%),[2],6%
same,Population Healthy Nuclei (%),[2],28%
same,Population Hoechst High Intensity Objects (%),[2],6%
same,Population Membrane Permeable-Phenotype (%),[2],11%
same,Population Mitochondria Different-Phenotype (%),[2],7%
same,Population Mitotic Cells (%),[2],82%
same,Population Normal (%),[2],93%
same,Population Pyknosed Nuclei (%),[2],65%
same,Population Tubulin-Different-Phenotype (%),[2],25%
same,Total Cell Count,[2],259
same,Population Apoptotic (%),[3],64%
same,Population Fragmented Nuclei (%),[3],15%
same,Population Healthy Nuclei (%),[3],24%
same,Population Hoechst High Intensity Objects (%),[3],17%
same,Population Membrane Permeable-Phenotype (%),[3],10%
same,Population Mitochondria Different-Phenotype (%),[3],82%
same,Population Mitotic Cells (%),[3],35%
same,Population Normal (%),[3],82%
same,Population Pyknosed Nuclei (%),[3],60%
same,Population Tubulin-Different-Phenotype (%),[3],62%
same,Total Cell Count,[3],329
same,Population Apoptotic (%),[4],42%
same,Population Fragmented Nuclei (%),[4],6%
same,Population Healthy Nuclei (%),[4],17%
same,Population Hoechst High Intensity Objects (%),[4],6%
same,Population Membrane Permeable-Phenotype (%),[4],6%
same,Population Mitochondria Different-Phenotype (%),[4],46%
same,Population Mitotic Cells (%),[4],57%
same,Population Normal (%),[4],93%
same,Population Pyknosed Nuclei (%),[4],75%
same,Population Tubulin-Different-Phenotype (%),[4],66%
same,Total Cell Count,[4],180
same,Population Apoptotic (%),[5],41%
same,Population Fragmented Nuclei (%),[5],13%
same,Population Healthy Nuclei (%),[5],20%
same,Population Hoechst High Intensity Objects (%),[5],19%
same,Population Membrane Permeable-Phenotype (%),[5],5%
same,Population Mitochondria Different-Phenotype (%),[5],62%
same,Population Mitotic Cells (%),[5],58%
same,Population Normal (%),[5],80%
same,Population Pyknosed Nuclei (%),[5],65%
same,Population Tubulin-Different-Phenotype (%),[5],68%
same,Total Cell Count,[5],330
same,Population Apoptotic (%),[6],40%
same,Population Fragmented Nuclei (%),[6],6%
same,Population Healthy Nuclei (%),[6],26%
same,Population Hoechst High Intensity Objects (%),[6],9%
same,Population Membrane Permeable-Phenotype (%),[6],14%
same,Population Mitochondria Different-Phenotype (%),[6],19%
same,Population Mitotic Cells (%),[6],59%
same,Population Normal (%),[6],90%
same,Population Pyknosed Nuclei (%),[6],67%
same,Population Tubulin-Different-Phenotype (%),[6],53%
same,Total Cell Count,[6],263
same,Population Apoptotic (%),[7],74%
same,Population Fragmented Nuclei (%),[7],17%
same,Population Healthy Nuclei (%),[7],13%
same,Population Hoechst High Intensity Objects (%),[7],17%
same,Population Membrane Permeable-Phenotype (%),[7],14%
same,Population Mitochondria Different-Phenotype (%),[7],97%
same,Population Mitotic Cells (%),[7],25%
same,Population Normal (%),[7],82%
same,Population Pyknosed Nuclei (%),[7],69%
same,Population Tubulin-Different-Phenotype (%),[7],82%
same,Total Cell Count,[7],311
same,Population Apoptotic (%),[8],72%
same,Population Fragmented Nuclei (%),[8],6%
same,Population Healthy Nuclei (%),[8],6%
same,Population Hoechst High Intensity Objects (%),[8],12%
same,Population Membrane Permeable-Phenotype (%),[8],0%
same,Population Mitochondria Different-Phenotype (%),[8],70%
same,Population Mitotic Cells (%),[8],27%
same,Population Normal (%),[8],87%
same,Population Pyknosed Nuclei (%),[8],86%
same,Population Tubulin-Different-Phenotype (%),[8],70%
same,Total Cell Count,[8],175
same,Population Apoptotic (%),[9],36%
same,Population Fragmented Nuclei (%),[9],22%
same,Population Healthy Nuclei (%),[9],5%
same,Population Hoechst High Intensity Objects (%),[9],23%
same,Population Membrane Permeable-Phenotype (%),[9],6%
same,Population Mitochondria Different-Phenotype (%),[9],46%
same,Population Mitotic Cells (%),[9],63%
same,Population Normal (%),[9],76%
same,Population Pyknosed Nuclei (%),[9],71%
same,Population Tubulin-Different-Phenotype (%),[9],60%
same,Total Cell Count,[9],373
same,Population Apoptotic (%),[10],52%
same,Population Fragmented Nuclei (%),[10],10%
same,Population Healthy Nuclei (%),[10],14%
same,Population Hoechst High Intensity Objects (%),[10],17%
same,Population Membrane Permeable-Phenotype (%),[10],17%
same,Population Mitochondria Different-Phenotype (%),[10],20%
same,Population Mitotic Cells (%),[10],47%
same,Population Normal (%),[10],82%
same,Population Pyknosed Nuclei (%),[10],75%
same,Population Tubulin-Different-Phenotype (%),[10],64%
same,Total Cell Count,[10],278
same,Population Apoptotic (%),[11],72%
same,Population Fragmented Nuclei (%),[11],20%
same,Population Healthy Nuclei (%),[11],3%
same,Population Hoechst High Intensity Objects (%),[11],20%
same,Population Membrane Permeable-Phenotype (%),[11],11%
same,Population Mitochondria Different-Phenotype (%),[11],77%
same,Population Mitotic Cells (%),[11],27%
same,Population Normal (%),[11],79%
same,Population Pyknosed Nuclei (%),[11],76%
same,Population Tubulin-Different-Phenotype (%),[11],66%
same,Total Cell Count,[11],331
same,Population Apoptotic (%),[12],89%
same,Population Fragmented Nuclei (%),[12],5%
same,Population Healthy Nuclei (%),[12],1%
same,Population Hoechst High Intensity Objects (%),[12],15%
same,Population Membrane Permeable-Phenotype (%),[12],0%
same,Population Mitochondria Different-Phenotype (%),[12],66%
same,Population Mitotic Cells (%),[12],10%
same,Population Normal (%),[12],84%
same,Population Pyknosed Nuclei (%),[12],92%
same,Total Cell Count,[12],179
